Source: PubChem BioAssay (Johns Hopkins Ion Channel Center)
TRPC4 act: TRPC4 (mouse) channel activation; Q9QUQ5; HEK293 TRPC4beta/mu-opioid, Fluo4 calcium fluorescence; hits give high values; B-score at 10 µM; 310,000 compounds, 0.49% hits; AID 2237;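 active = B-score above 5 SD of library B-scores, and initial fluorescence ratio not above library mean plus 5 SD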;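 note: positive B-score marks a calcium rise read as TRPC4 activation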
Target sequence (Q9QUQ5 whole entry, looked up): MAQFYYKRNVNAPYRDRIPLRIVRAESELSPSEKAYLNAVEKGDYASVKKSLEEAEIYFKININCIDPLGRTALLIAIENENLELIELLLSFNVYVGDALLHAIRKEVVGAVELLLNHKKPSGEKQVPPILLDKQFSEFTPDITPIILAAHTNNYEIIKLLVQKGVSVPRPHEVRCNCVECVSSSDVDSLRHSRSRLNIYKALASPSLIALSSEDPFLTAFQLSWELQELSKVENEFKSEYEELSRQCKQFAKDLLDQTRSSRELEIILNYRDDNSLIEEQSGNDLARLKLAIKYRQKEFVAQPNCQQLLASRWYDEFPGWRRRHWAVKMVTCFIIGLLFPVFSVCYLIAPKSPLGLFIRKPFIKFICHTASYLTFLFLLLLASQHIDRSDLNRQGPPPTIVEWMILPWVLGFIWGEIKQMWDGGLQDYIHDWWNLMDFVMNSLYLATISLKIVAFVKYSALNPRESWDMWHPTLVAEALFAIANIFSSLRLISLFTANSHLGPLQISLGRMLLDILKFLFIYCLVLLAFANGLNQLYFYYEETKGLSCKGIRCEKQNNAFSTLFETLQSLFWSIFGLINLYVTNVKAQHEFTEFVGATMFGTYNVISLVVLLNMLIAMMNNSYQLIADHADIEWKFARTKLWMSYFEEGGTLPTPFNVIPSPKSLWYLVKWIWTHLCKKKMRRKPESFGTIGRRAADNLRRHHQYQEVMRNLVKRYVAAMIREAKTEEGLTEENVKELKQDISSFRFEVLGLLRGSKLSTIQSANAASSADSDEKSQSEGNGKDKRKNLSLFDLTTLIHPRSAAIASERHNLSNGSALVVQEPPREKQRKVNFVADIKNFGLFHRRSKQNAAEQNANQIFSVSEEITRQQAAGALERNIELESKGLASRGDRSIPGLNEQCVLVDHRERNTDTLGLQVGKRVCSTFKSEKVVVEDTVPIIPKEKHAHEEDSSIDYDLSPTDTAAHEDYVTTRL
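System – HEK293 cells stably co-expressing mouse TRPC4beta and mu-opioid receptor · Signal – Fluo4 calcium-sensitive dye fluorescence, kinetic, 1 Hz baseline · Benchmarks – buffer (low) and maximal DAMGO (high) · Read-out – B score of integrated fluorescence ratio per well · Incubation – dye loading 45 min room temperature, 110 s kinetic read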
TRPC4 block: inhibitors of mouse TRPC4 channel; HEK293 TRPC4beta/mu-opioid, DAMGO-evoked Fluo4 calcium flux; hits give low values; 300,000 compounds, 0.39% hits; AID 2247; B-score at 10 µM;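 active = B-score over 3 SD under the library average, no early fluorescence shift, positive overall ratio signal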
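Test system – stable TRPC4beta/mu-opioid receptor HEK293 cells · Probe or stimulus – DAMGO, a submaximal dose followed by a maximal one · Dosing – one concentration per compound · Signal – Fluo4 calcium fluorescence by kinetic imaging, 5 s 1 Hz baseline · Evaluation – per-well B score of integrated baseline-normalized Fluo4 ratio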
TRPC4 potent: allosterically enhances the mouse TRPC4 cation channel. Q9QUQ5. HEK293 TRPC4beta/mu-opioid, DAMGO EC20, Fluo-4 Ca2+ flux; hits give high values. B-score at 10 µM. 310,000 compounds, 0.42% hits;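 active = B-score of calcium response area above 5 SD of library B-scores, with initial fluorescence ratio within 5 SD of library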
TRPC6 activator: mouse TRPC6 channel activation; HEK293-TRPC6 membrane potential dye fluorescence; hits give high values; B-score at 10 µM; 310,000 compounds, 0.13% hits; AID 2550;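 active = B-score of the integrated fluorescence ratio above library mean plus 3 SD, and starting fluorescence ratio within library mean plus 5 SD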;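 note: higher score means more depolarization so channel activation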
TRPC6 inh: blocks the mouse TRPC6 cation channel; Q61143; HEK293-TRPC6, membrane potential dye, ACh-evoked depolarization; hits give low values; B-score at 10 µM; 310,000 compounds, 1.1% hits; AID 2553;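 active = B-score under library mean minus 3 SD, initial fluorescence not abnormally high, positive integrated signal ratio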;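 note: B-score derived from integrated fluorescence ratio over the kinetic read; more negative B-score means stronger inhibition of depolarization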
TRPC4 spec 2: mouse TRPC4 off-target activity of TRPC6 inhibitors, second screen; shares compounds with TRPC6 inh; HEK293 TRPC4/MOR, membrane potential dye fluorescence; channel activated by saturating DAMGO dose; inhibition, % at 10 µM; 920 compounds, 42% hits;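 active = compounds whose fluorescence signal differed from control wells by over 3 SD, either direction, in both duplicate plates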
TRPC4 spec: mouse TRPC4 off-target activity of TRPC6 inhibitors. shares compounds with TRPC6 inh. HEK293 TRPC4/mu-opioid, membrane potential fluorescence. activity change, negative = inhibition, % at 10 µM. 920 compounds, 61% hits. AID 2777;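 active = rise or fall in signal beyond 3 SD of buffer-only wells in both replicate plates, either sign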;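 note: integrated kinetic ratio of fluorescence range over baseline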
HEK293 MPD ctr 2-1: second check of TRPC6 inhibitor effects in parental HEK293 cells; shares compounds with TRPC6 inh; parental HEK293 membrane potential dye fluorescence; maximal acetylcholine challenge after compound addition; signal change vs control, % at 10 µM; 920 compounds, 31% hits; AID 2779;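 active = membrane potential signal moving either way by over 3 SD of the maximum-effect control, in both duplicate plates, meaning non-specific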
HEK293 MPD ctr-1: parental HEK293 nonspecific activity of TRPC6 inhibitors. AID 2780. 920 compounds, 60% hits. membrane potential signal change, % at 10 µM. shares compounds with TRPC6 inh. parental HEK293 membrane potential dye fluorescence;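 active = membrane potential signal shifting up or down by more than 3 SD of buffer-only wells, on both duplicate plates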
HEK293 MPD ctr-2: checks TRPC6 modulator effects in parental HEK293 cells; shares compounds with TRPC6 inh; membrane potential dye fluorescence; membrane potential signal change, % at 10 µM; 2,400 compounds, 51% hits; AID 488924;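 active = membrane potential signal moves up or down beyond 5 SD from buffer-only wells, on both duplicate plates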
HEK293 MPD ctr 2-2: parental HEK293 nonspecific activity of TRPC6 modulators, second screen | shares compounds with TRPC6 inh | membrane potential dye fluorescence; after compound, maximal acetylcholine stimulation | inhibition, % at 10 µM | 2,400 compounds, 14% hits | AID 488926;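 active = membrane potential signal drops by more than 5 SD from the mean control signal, in both duplicate plates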
TRPC4 ctr mod: mouse TRPC4 off-target activity of TRPC6 modulators; shares compounds with TRPC6 inh; HEK293 TRPC4/mu-opioid, membrane potential fluorescence; percent change from control (negative = decrease, positive = increase), % at 10 µM; 2,400 compounds, 69% hits;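 active = membrane potential signal moved up or down beyond 5 SD of buffer control wells, in both duplicate plates, actives on both sides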
TRPC4/MOR inh 2: second selectivity test of TRPC6 modulators against mouse TRPC4; shares compounds with TRPC6 inh; inhibition, % at 10 µM; 2,400 compounds, 55% hits; AID 488928; HEK293 TRPC4/mu-opioid, membrane potential dye fluorescence; stimulated with maximal-effect DAMGO;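 active = drop in membrane potential signal beyond 5 SD of the control wells in both duplicate plates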;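 note: TRPC4 counter screen for TRPC6 hits run under conditions tuned for TRPC6 not TRPC4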
TRPC6 block conf: confirmation of mouse TRPC6 inhibitors. shares compounds with TRPC6 inh. HEK293-TRPC6, membrane potential dye, ACh-evoked depolarization. inhibition, % at 10 µM. 3,300 compounds, 43% hits. AID 488960;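 active = fluorescence ratio falls more than 5 SD below the full-stimulation control mean, in both duplicate runs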;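 note: integrated fluorescence ratio of peak minus minimum over baseline after agonist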
TRPC6 act confirm: confirmation of mouse TRPC6 activators. shares compounds with TRPC6 inh. HEK293-TRPC6 membrane potential dye fluorescence, FDSS. activation, % at 10 µM. 2,800 compounds, 11% hits. AID 488961;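 active = ratio signal rise beyond 5 SD above unstimulated control wells' mean, seen in both duplicate runs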
Numbers stand for hits; . = inactive; / = not tested or not shown. Hits are enriched below; roughly 2.3% of the tested compounds scored in any of these assays.

SMILES	TRPC4 act	TRPC4 block	TRPC4 potent	TRPC6 activator	TRPC6 inh	HEK293 MPD ctr-2	HEK293 MPD ctr 2-2	TRPC4 ctr mod	TRPC4/MOR inh 2	TRPC6 block conf	TRPC6 act confirm	others
CC(=O)Nc1ccc(S(=O)(=O)NCC2CCC(C(=O)N3CCCCC3)CC2)cc1 (stereo not drawn)	.	.	.	.	.	/	/	/	/	/	/
CN(C)/C=N/N(C)c1ncccc1[N+](=O)[O-]	.	.	.	.	.	/	/	/	/	/	/
O=C(O)COc1ccc(/C=C/c2nc3ccc([N+](=O)[O-])cc3s2)cc1	.	.	.	.	-8.5	/	/	/	/	.	.	TRPC4 spec 2=.;TRPC4 spec=-30%;HEK293 MPD ctr 2-1=.;HEK293 MPD ctr-1=-426%
CCN(CC)C(=O)N1CCn2c(nc3ccccc32)C1	.	.	.	.	-5.47	.	.	11.5%	.	.	.
CC(Oc1ccc2c3c(c(=O)oc2c1)CCC3)C(=O)NC1CCN(Cc2ccccc2)CC1 (stereo not drawn)	.	.	.	.	-6.3	.	.	-14%	74%	58%	.
CC(C)(CNC(=O)CO/N=C1/C=C2CCC3C(C(O)C[C@@]4(C)C3CC[C@]4(O)C(=O)CO)[C@@]2(C)CC1)C(O)C(=O)O (stereo partly drawn)	.	.	.	.	.	/	/	/	/	/	/
COc1ccc2c(c1)c(C(O)CN1CCN(Cc3ccc4c(c3)OCO4)CC1)c(C)n2C (stereo not drawn)	.	.	.	.	-6.3	.	.	-9.5%	68%	52%	.
COC(=O)C1Cc2c([nH]c3ccccc23)C2(CCN(Cc3ccccc3)CC2)N1 (stereo not drawn)	.	.	.	.	-7.49	/	/	/	/	.	.	TRPC4 spec 2=47.0%;TRPC4 spec=5.6%;HEK293 MPD ctr 2-1=247.5%;HEK293 MPD ctr-1=.
CC1=Nc2ccc(C)c3nc(C)cc(c23)N1c1ccc(C)cc1	.	.	.	.	-13	-157%	88%	-33%	82%	87%	.
COc1ccc2nc(/N=C(\N)NC(=O)C(C)(C)C)nc(C)c2c1	.	.	.	.	.	/	/	/	/	/	/
O=C(c1cccs1)N1CCCC(c2nc3c(nnn3Cc3ccccc3)c(=O)[nH]2)C1 (stereo not drawn)	.	.	.	.	.	/	/	/	/	/	/
CC1CCN(Cc2ccc(NC(=O)C3CCN(c4nnc(-n5cccc5)s4)CC3)cc2)CC1	.	.	.	.	-7.8	/	/	/	/	.	.	TRPC4 spec 2=71%;TRPC4 spec=.;HEK293 MPD ctr 2-1=.;HEK293 MPD ctr-1=.
Cc1nn(CC(C)C)c(Cl)c1C(=O)N(c1ccc(Cl)cc1F)S(C)(=O)=O	.	.	.	.	.	/	/	/	/	/	/
Cc1ccnc2c1ccc1ccccc12	.	.	.	.	-6.5	.	.	.	.	.	.
Clc1ccc(OCCCn2cncn2)cc1Cl	.	.	.	.	.	/	/	/	/	/	/
N=c1c(C(=O)NCCN2CCOCC2)cc2c(=O)n3ccccc3nc2n1CCCN1CCOCC1	.	.	.	.	-7.6	/	/	/	/	77%	.	TRPC4 spec 2=70%;TRPC4 spec=3.7%;HEK293 MPD ctr 2-1=-288%;HEK293 MPD ctr-1=5.5%
Cc1ccc(-c2nn(-c3cc(N4CCNCC4)ccc3[N+](=O)[O-])c(=O)c3ccccc23)cc1	.	.	.	.	-9.55	/	/	/	/	.	.	TRPC4 spec 2=51.0%;TRPC4 spec=-10.6%;HEK293 MPD ctr 2-1=.;HEK293 MPD ctr-1=.
COC(=O)/C=C1/SC(=NC(=O)c2ccc(Cl)cc2)NC1=O	.	.	.	14	.	134%	.	20%	.	.	56%
CCN(CC)CCn1c(=N)n(CCO)c2ccccc21	.	.	.	.	.	/	/	/	/	/	/
N=C1C(c2nc3ccccc3s2)=C(O)CN1Cc1ccccc1	.	.	.	.	.	/	/	/	/	/	/
CCOC(=O)c1c(NC(C)=O)sc2c1CCN(Cc1ccccc1)C2	.	.	.	.	-5.3	-198%	.	-34%	39%	.	.
O=C(NCC(c1ccco1)N1CCCC1)c1ccc(Cl)cc1 (stereo not drawn)	.	.	.	.	.	/	/	/	/	/	/
CN(C)CCCN(C(=O)c1ccc([N+](=O)[O-])s1)c1nc2cc3c(cc2s1)OCCO3	.	.	.	.	.	/	/	/	/	/	/
C[C@H](C(=O)O)c1n[nH]c(=O)c2ccccc12	.	.	.	.	.	/	/	/	/	/	/
Cc1nc2ccccc2n1S(=O)(=O)c1ccc(F)cc1	.	.	.	.	.	/	/	/	/	/	/
SMILES	TRPC4 act	TRPC4 block	TRPC4 potent	TRPC6 activator	TRPC6 inh	HEK293 MPD ctr-2	HEK293 MPD ctr 2-2	TRPC4 ctr mod	TRPC4/MOR inh 2	TRPC6 block conf	TRPC6 act confirm	others
CCOC(=O)c1cnc2ccc(OCC)cc2c1NCCCN1CCOCC1	.	.	.	.	-6.1	.	80%	21%	34%	42%	.
Cc1ccc(SC[C@H](Cc2ccccc2)N2CC[C@@H](NC(=O)OCc3ccccc3)CCC2=O)cc1	.	.	.	.	.	/	/	/	/	/	/
CCn1c(SCC(=O)Nc2c(C#N)cnn2-c2ccccc2)nnc1-c1cccs1	.	.	.	.	.	/	/	/	/	/	/
Cc1ccc(N2CCN(C(=O)C3CCC(=O)N(Cc4ccc(Cl)cc4)C3)CC2)c(C)c1 (stereo not drawn)	.	.	.	.	.	/	/	/	/	/	/
CC1CCN(CCCNC(=O)c2nn(C)c3c2CS(=O)(=O)c2ccccc2-3)CC1	.	.	.	.	.	/	/	/	/	/	/
Cc1cccc(NC(=O)CN(C)S(=O)(=O)c2cccc3nsnc23)c1C	.	.	.	.	-5.5	.	.	16%	28%	.	.
OC(c1cc(-c2ccc(C(F)(F)F)cc2)nc(C(F)(F)F)c1)C1CCCCN1 (stereo not drawn)	43	.	.	.	-5.9	.	57%	-10%	54%	.	.
CCOC(=O)c1cnc2ccc(OCC)cc2c1NCCN1CCOCC1	.	.	.	.	-5.2	.	.	.	41%	.	.
